Measured values taken from ChEMBL document CHEMBL1149096 (J Med Chem, 2004).
Active and inactive are the calls of the source.

Key:
[1] = biological target: Delta-type opioid receptor (Rattus norvegicus, UniProt P33533); assay: Binding affinity at opioid receptor delta 1 by displacement of [3H]DADLE in rat brain membrane; type: cell membranes
[2] = biological target: T1, Kappa-type opioid receptor (Cavia porcellus, UniProt P41144); assay: Binding affinity at Opioid receptor kappa 1 by displacement of [3H]U-69593 in guinea pig brain membranes; type: cell membranes, Membrane
T1 sequence (P41144 whole entry): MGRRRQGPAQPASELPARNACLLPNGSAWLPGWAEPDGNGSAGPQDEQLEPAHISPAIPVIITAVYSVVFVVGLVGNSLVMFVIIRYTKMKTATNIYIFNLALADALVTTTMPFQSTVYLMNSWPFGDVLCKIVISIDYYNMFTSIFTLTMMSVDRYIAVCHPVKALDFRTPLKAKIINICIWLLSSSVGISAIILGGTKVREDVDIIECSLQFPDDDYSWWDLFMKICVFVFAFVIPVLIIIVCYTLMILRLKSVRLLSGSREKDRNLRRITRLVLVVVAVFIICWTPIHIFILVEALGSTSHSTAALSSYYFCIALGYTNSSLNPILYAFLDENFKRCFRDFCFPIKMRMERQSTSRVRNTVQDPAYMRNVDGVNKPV

Mu-type opioid receptor [3] = biological target: T2, Mu-type opioid receptor (Cavia porcellus, UniProt P97266); assay: Agonistic activity towards Opioid receptor mu 1 was determined in [35S]GTP-gamma-S, binding assay in guinea pig caudate; g = not active as an agonist; type: functional
T2 sequence (P97266 whole entry): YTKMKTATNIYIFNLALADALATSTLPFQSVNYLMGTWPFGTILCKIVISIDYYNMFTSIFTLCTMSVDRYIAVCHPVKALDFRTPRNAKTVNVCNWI
Method in brief: (§1)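 Guinea pig caudate membranes (10-20 µg protein) incubated 3 h at 22 °C in Tris-HCl pH 7.4 containing 100 mM NaCl, 10 mM MgCl2, 1 mM EDTA, 100 µM GDP and 0.05-0.1 nM [35S]GTP-γ-S, then filtered and counted. Nonspecific binding defined with 10 µM GTP-γ-S. Site isolation used CTAP, nor-BNI, NTI or TIPP. […] Three experiments pooled; logistic fit.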

[4] = biological target: T1, Kappa-type opioid receptor; assay: Agonistic activity towards Opioid receptor kappa 1 was determined in [35S]GTP-gamma-S, binding assay in guinea pig caudate; type: functional; method in brief: as §1
Cavia porcellus = species: Cavia porcellus; assay: Selectivity given as ratio of kappa receptor to delta receptor
[5] = biological target: Delta-type opioid receptor (Mus musculus) (UniProt P32300); assay: Agonist activity by the max response towards opioid receptor delta 1 induced contractions in mouse vas deferens (MVD) smooth muscle contraction assays; type: functional, tissue-based
Delta-type opioid receptor (Mus musculus), sequence (P32300 whole entry): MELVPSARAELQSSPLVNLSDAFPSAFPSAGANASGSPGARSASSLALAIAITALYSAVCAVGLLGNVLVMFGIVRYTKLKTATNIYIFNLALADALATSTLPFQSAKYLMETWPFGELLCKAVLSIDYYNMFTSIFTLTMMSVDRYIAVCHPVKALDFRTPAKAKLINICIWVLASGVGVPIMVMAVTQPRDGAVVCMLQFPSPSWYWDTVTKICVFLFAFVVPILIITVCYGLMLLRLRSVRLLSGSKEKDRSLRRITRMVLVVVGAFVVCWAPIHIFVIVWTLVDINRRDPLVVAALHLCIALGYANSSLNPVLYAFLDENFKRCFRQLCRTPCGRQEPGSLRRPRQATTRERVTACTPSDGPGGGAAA
Method in brief: (§2)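 Electrically stimulated MVD (male ICR mice, 25-40 g) and GPI longitudinal muscle myenteric plexus strips (male Hartley guinea pigs, 250-500 g). Baths held 37 °C oxygenated Krebs bicarbonate (Mg-free for MVD), tension 1 g GPI / 0.5 g MVD. Stimulation 0.1 Hz, 0.4 ms pulses (2 ms MVD), supramaximal voltage. […] IC50 from two to four tissues by nonlinear least squares.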

[6] = biological target: Delta-type opioid receptor (Mus musculus) (UniProt P32300); conditions: Vas deferens
[7] = biological target: Opioid receptors; mu & delta (Rattus norvegicus) (UniProt P33533+P33535); assay: Selectivity given as ratio of mu receptor to delta receptor; type: protein assay
Opioid receptors; mu & delta (Rattus norvegicus), sequence (P33533 whole entry, looked up): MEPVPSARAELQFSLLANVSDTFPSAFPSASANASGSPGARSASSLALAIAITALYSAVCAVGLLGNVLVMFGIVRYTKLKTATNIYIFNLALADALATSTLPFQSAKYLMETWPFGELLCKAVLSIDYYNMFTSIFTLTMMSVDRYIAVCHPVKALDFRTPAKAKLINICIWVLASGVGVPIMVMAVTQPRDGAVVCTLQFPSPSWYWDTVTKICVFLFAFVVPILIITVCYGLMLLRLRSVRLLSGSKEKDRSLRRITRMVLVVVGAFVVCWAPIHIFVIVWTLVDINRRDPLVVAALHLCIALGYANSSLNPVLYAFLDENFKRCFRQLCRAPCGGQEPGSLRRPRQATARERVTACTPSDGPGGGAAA
Opioid receptors; mu & delta (Rattus norvegicus), sequence (P33535 whole entry, looked up): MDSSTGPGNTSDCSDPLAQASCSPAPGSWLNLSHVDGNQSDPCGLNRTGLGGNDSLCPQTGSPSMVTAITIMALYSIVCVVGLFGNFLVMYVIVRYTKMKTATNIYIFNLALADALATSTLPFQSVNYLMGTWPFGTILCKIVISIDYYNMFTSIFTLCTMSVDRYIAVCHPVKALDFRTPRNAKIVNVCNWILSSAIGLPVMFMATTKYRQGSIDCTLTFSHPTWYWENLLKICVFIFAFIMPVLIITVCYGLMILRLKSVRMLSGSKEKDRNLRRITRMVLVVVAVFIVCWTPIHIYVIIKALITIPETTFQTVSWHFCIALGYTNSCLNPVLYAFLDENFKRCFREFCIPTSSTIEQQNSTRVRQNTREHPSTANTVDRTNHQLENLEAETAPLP

[8] = biological target: Mu-type opioid receptor (Cavia porcellus) (UniProt P97266); conditions: Ileum, filed as agonist
Mu-type opioid receptor (Cavia porcellus), sequence (P97266 whole entry): as the sequence (P97266 whole entry) above

Mu-type opioid receptor [9] = biological target: T2, Mu-type opioid receptor; assay: Apparent binding affinity of compound was determined by antagonism towards Opioid receptor mu 1 in [35S]GTP-gamma-S, binding assay in guinea pig caudate; type: functional
Mu-type opioid receptor [10] = biological target: T2, Mu-type opioid receptor; assay: Inhibitory concentration for inhibition of Opioid receptor mu 1 induced contractions in guinea pig ileum (GPI) smooth muscle assays; type: functional, tissue-based
Method in brief: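 Electrically stimulated MVD (male ICR mice, 25-40 g) and GPI longitudinal muscle myenteric plexus strips (male Hartley guinea pigs, 250-500 g). Baths held 37 °C oxygenated Krebs bicarbonate (Mg-free for MVD), tension 1 g GPI / 0.5 g MVD. Stimulation 0.1 Hz, 0.4 ms pulses (2 ms MVD), supramaximal voltage. IC50 from two to four tissues by nonlinear least squares.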

Mus musculus [11] = species: Mus musculus; assay: Antinociceptive effect was determined at 100 nM in mouse; type: functional
[12] = biological target: T1, Kappa-type opioid receptor; assay: Apparent binding affinity of compound was determined by antagonism towards Opioid receptor kappa 1 in [35S]GTP-gamma-S, binding assay in guinea pig caudate; type: functional
[13] = biological target: Mu-type opioid receptor (Cavia porcellus) (UniProt P97266)
Mus musculus [14] = species: Mus musculus; assay: Antinociceptive effect was determined by the ability to exhibit 80% reduction of naloxone induced sensitivity; Yes; type: functional, organism-based
[15] = biological target: Delta-type opioid receptor (Mus musculus) (UniProt P32300); conditions: Vas deferens; filed as agonist
Mu-type opioid receptor [16] = biological target: T2, Mu-type opioid receptor; assay: Antagonism of compound towards Opioid receptor mu 1 was determined using PL-017 in guinea pig ileum (GPI) smooth muscle contraction assays; d = agonist effect was observed; type: functional, tissue-based
Mu-type opioid receptor [17] = biological target: T2, Mu-type opioid receptor; assay: Agonistic activity towards Opioid receptor mu 1 was determined in [35S]GTP-gamma-S, binding assay in guinea pig caudate; type: functional; method in brief: as §1
Mus musculus [18] = species: Mus musculus; assay: Antinociceptive effect was determined by the ability to exhibit 80% reduction of naloxone induced sensitivity; No; type: functional, organism-based
[19] = biological target: T1, Kappa-type opioid receptor; assay: Agonistic activity towards Opioid receptor kappa 1 was determined in [35S]GTP-gamma-S, binding assay in guinea pig caudate; g = not active as an agonist; type: functional; method in brief: as §1
Mu-type opioid receptor [20] = biological target: T2, Mu-type opioid receptor; assay: Apparent binding affinity of compound was determined by antagonism towards Opioid receptor mu 1in [35S]GTP-gamma-S, binding assay in guinea pig caudate; i = could not be calculated because of agonist activity; type: functional
Mus musculus [21] = assay: Analgesic activity was calculated at time of peak drug effect when administered (icv) in mouse warm-water tail withdrawal assay; type: functional
Method in brief: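 Male ICR mice dosed icv (5 µL; water or 100% DMSO) under light ether anaesthesia. 55 °C warm-water tail withdrawal read at 10-180 min, cutoff 10 s. %MPE = 100 × (test − control)/(cutoff − control). A50 and 95% CI taken at peak effect by linear regression.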

[22] = biological target: Mu-type opioid receptor (Cavia porcellus) (UniProt P97266); conditions: Ileum, filed as agonist; remark: listed apart in the source
[23] = biological target: Delta-type opioid receptor (Mus musculus) (UniProt P32300); assay: Agonist activity by the maximum response towards opioid receptor delta 1 induced contractions in mouse vas deferens (MVD) smooth muscle contraction assays; type: functional, tissue-based; method in brief: as §2
Mu-type opioid receptor [24] = biological target: Mu-type opioid receptor (Rattus norvegicus, UniProt P33535); assay: Binding affinity at Opioid receptor mu 1 by displacement of [3H]DAMGO in rat brain membrane; type: cell membranes
Mu-type opioid receptor (Rattus norvegicus, UniProt P33535), sequence (P33535 whole entry): as the sequence (P33535 whole entry, looked up) above

Delta-type opioid receptor, sequence (P33533 whole entry): as the sequence (P33533 whole entry, looked up) above

## C[C@@H](NC(=O)[C@@H](N)Cc1ccc(O)cc1)C(=O)NCC(=O)N(C)[C@@H](Cc1ccccc1)C(=O)NCCO [DAMGO]
[1]
  Ki: 469 nM
[2]
  Ki: 5820 nM

## CN1CC[C@]23c4c5ccc(O)c4O[C@H]2c2ncc(-c4ccc(Cl)cc4Cl)cc2C[C@H]3[C@H]1C5
Mu-type opioid receptor [3]; read-out: EC50
  EC50: 225 nM
[4]
  EC50: Not Active
Cavia porcellus
  Ratio: 366
[5]
  Response: 28.3%
[6]
  Ke: 5.02 nM
[7]
  Ratio: 88
[8]
  Ke: Agonist
Mu-type opioid receptor [9]
  Ki: > 1000 nM
Mu-type opioid receptor [10]
  IC50: 724 nM
Mus musculus [11]
  Activity: 40%

## CN1CC[C@]23c4c5ccc(O)c4O[C@H]2c2ncc(-c4ccccc4)cc2C[C@H]3[C@H]1C5
[12]
  Ki: > 1000 nM
Cavia porcellus
  Ratio: 43
[13]
  Ke: inactive
Mus musculus [14]
  Activity: Active
[15]
  Ke: Agonist
Mu-type opioid receptor [16]
  EC50: 1030 nM
[7]
  Ratio: 13
Mu-type opioid receptor [9]
  Ki: > 1000 nM
Mu-type opioid receptor [17]
  EC50: Not Active
Mu-type opioid receptor [10]
  IC50: 98.7 nM
Mus musculus [11]
  Activity: 48%

## COc1ccc2c3c1O[C@H]1c4ncc(-c5ccc(Cl)cc5)cc4C[C@@]4(O)[C@@H](C2)N(C)CC[C@]314
[2]
  Ki: > 7100 nM

## CN1CC[C@]23c4c5ccc(O)c4O[C@H]2c2ncccc2C[C@H]3[C@H]1C5
[12]
  Ki: > 1000 nM
Mus musculus [18]
  Activity: inactive
Cavia porcellus
  Ratio: 8
[19]
  EC50: Not Active
[15]
  Ke: Agonist
[7]
  Ratio: 1.6
[8]
  Ke: Agonist
Mu-type opioid receptor [9]
  Ki: > 1000 nM
Mu-type opioid receptor [17]; read-out: EC50
  EC50: 3000 nM
Mu-type opioid receptor [10]
  IC50: 67.7 nM
Mus musculus [11]
  Activity: 75%

## CN1CC[C@]23c4c5ccc(O)c4O[C@H]2c2ncc(-c4ccc(Cl)cc4)cc2C[C@H]3[C@H]1C5
Mu-type opioid receptor [3]; read-out: EC50
  EC50: 900 nM
[4]
  EC50: Not Active
Cavia porcellus
  Ratio: 18
Mus musculus [14]
  Activity: Active
Mu-type opioid receptor [20]
  Ki: Agonist
[6]
  Ke: 21.9 nM
[7]
  Ratio: 34
[8]
  Ke: Agonist
Mus musculus [21]
  A50: 42.8 nM
Mu-type opioid receptor [10]
  IC50: 177 nM

## CN1CC[C@]23c4c5ccc(O)c4O[C@H]2c2ncc(-c4ccc(Br)cc4)cc2C[C@H]3[C@H]1C5
Mu-type opioid receptor [3]; read-out: EC50
  EC50: 3220 nM
[4]
  EC50: Not Active
[22]
  Ke: Agonist
Cavia porcellus
  Ratio: 18
Mus musculus [14]
  Activity: Active
[23]
  Response: 44%
[6]
  Ke: 20 nM
[7]
  Ratio: 40
Mu-type opioid receptor [9]
  Ki: > 1000 nM
Mus musculus [21]
  A50: 47.2 nM
Mu-type opioid receptor [10]
  IC50: 666 nM

## Oc1ccc2c3c1O[C@H]1c4ncc(-c5ccc(Cl)cc5)cc4C[C@H]4[C@@H](C2)N(CC2CC2)CC[C@]314
Mu-type opioid receptor [3]
  EC50: Not Active
Cavia porcellus
  Ratio: 2.3
[5]
  Response: 7.9%
[19]
  EC50: Not Active
[6]
  Ke: 6 nM
[7]
  Ratio: 24
[8]
  Ke: Agonist
Mu-type opioid receptor [9]
  Ki: 9.2 nM
Mu-type opioid receptor [10]
  IC50: 109 nM

## Oc1ccc2c3c1O[C@H]1c4ncc(-c5ccc(Cl)cc5)cc4C[C@@]4(O)[C@@H](C2)N(CC2CC2)CC[C@]314
Mu-type opioid receptor [3]
  EC50: Not Active
[19]
  EC50: Not Active
[23]
  Response: 21%
Mu-type opioid receptor [9]
  Ki: 7.8 nM
Mu-type opioid receptor [10]
  IC50: 163 nM
Mus musculus [11]
  Activity: 21%

## COc1ccc2c3c1O[C@H]1c4ncc(-c5ccc(Br)cc5)cc4C[C@@]4(O)[C@@H](C2)N(C)CC[C@]314
Mu-type opioid receptor [24]
  Ki: 1890 nM
Cavia porcellus
  Ratio: 320
[1]
  Ki: 23 nM
[7]
  Ratio: 82
[2]
  Ki: 7370 nM
